# High-throughput results as filed in PubChem BioAssay.
# HEK293 NFkB inh = inhibitors of the PMA/ionomycin-induced NF-kB reporter in HEK293 cells. inhibition, % at 3 µM. AID 465. actives 0.21% (n = 62,000). HEK-293 NF-kB luciferase reporter, luminescence;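 active means inhibition above the mean of all tested compounds plus 3 SD, cut at about 40% in these data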;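 further: 0% = stimulated DMSO wells and 100% = 10 µM reference inhibitor 5653914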
#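 System: NF-kB luciferase reporter HEK-293 cells | Replication: Single test | Control set: DMSO vs reference inhibitor | Evaluation: % inhibition | Schedule: 1 h pretreatment, 16 h stimulation, 37 °C | Probe or stimulus: PMA with ionomycin | Compound dosing: One dose, 3 µM | Detection: Luciferase luminescence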
# Jurkat viability = cytotoxic compounds reducing Jurkat cell viability. actives 1.2% (n = 56,000). AID 463. Jurkat E6.1 viability, ATP luminescence, 48 h. inhibition, % at 4 µM;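 active means inhibition above the mean inhibition of all tested compounds plus 3 SD, cut at about 28% in these data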
# D1 allo mod = allosterically modulates the human D1 dopamine receptor; HEK293 D1, CRE-luciferase, dopamine EC30 potentiation; actives deviate in either direction; AID 641; B-score at 10 µM; actives 5.9% (n = 58,000);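 active means luminescence count or its row- and column-corrected plate score outside the 99.7% band of the plate's sample wells, on either side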
# M1 ag = M1 muscarinic receptor agonism; CHO-M1 cells, Fluo-4 calcium fluorescence, agonist mode; active compounds read high; B-score at 10 µM; actives 3% (n = 64,000);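 active means fluorescence rise, raw or as B-score row- and column-corrected plate score, outside the 99.7% band of its plate's samples, either direction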
# DAT uptake mod = modulates human dopamine transporter uptake under cocaine. Q01959. LLC-PK1 hDAT cells, [14C]-dopamine uptake with cocaine IC80; actives deviate in either direction. B-score at 10 µM. actives 1.3% (n = 110,000);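 active means Z score or B-score, a plate-position-corrected score, falls beyond the plate's 99.7% confidence bounds, in either direction; inactive means both scores lie inside the 99.7% bounds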;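 further: scored against the spread of the other compound wells on the same plate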
# M1 antagonist = M1 muscarinic receptor (rat) antagonism | CHO-M1 cells, Fluo-4 calcium, ACh EC80 antagonist mode; active compounds read low | B-score at 10 µM | actives 3.4% (n = 64,000) | P08482;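 active means calcium fluorescence response, raw or row-and-column corrected B-score, differing from the plate sample mean either way at a set confidence level, mostly lower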
# Target sequence (P08482 whole entry, looked up): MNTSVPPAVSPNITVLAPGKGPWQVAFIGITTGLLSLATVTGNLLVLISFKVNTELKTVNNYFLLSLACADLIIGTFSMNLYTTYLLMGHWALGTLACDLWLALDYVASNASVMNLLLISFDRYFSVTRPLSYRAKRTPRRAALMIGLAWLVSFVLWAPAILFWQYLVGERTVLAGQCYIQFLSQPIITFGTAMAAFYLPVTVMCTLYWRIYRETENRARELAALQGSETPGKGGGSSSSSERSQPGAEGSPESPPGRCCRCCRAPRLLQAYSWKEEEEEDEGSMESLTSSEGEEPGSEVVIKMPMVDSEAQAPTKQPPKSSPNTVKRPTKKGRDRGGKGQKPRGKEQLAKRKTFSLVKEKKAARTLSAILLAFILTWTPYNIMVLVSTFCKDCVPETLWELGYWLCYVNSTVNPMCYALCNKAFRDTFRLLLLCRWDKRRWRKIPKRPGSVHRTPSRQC
# M1 agonist conf = rat M1 muscarinic agonism, confirmation; shares compounds with M1 ag; CHO-M1 cells, Fluo-4 calcium fluorescence, agonist mode; actives lie on both sides; fluorescence change (max-min) at 10 µM; actives 19% (n = 1,700); AID 1488;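 active means fluorescence change differs from the solvent-only DMSO control mean at a set confidence level in both duplicate runs; inconclusive means differs from solvent-only control mean in just one of two runs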;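 further: an EC20 dose of acetylcholine follows compound addition during the same imaging run; raw fluorescence intensity difference in instrument units with no normalization to controls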
# M4 ag counter = rat M4 muscarinic agonism, M1 counter-screen; shares compounds with M1 ag; fluorescence change (max-min) at 10 µM; actives 9% (n = 1,700); CHO M4/Gqi5 cells, Fluo-4 calcium fluorescence, agonist mode; actives lie on both sides; AID 1741;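 active means fluorescence change differing from the plate's solvent-only control wells at 99.7% confidence in both duplicates, whether higher or lower; inconclusive means differs from solvent controls in only one of two duplicates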
# The depositor's hits bear a star; ? = inconclusive; . = no result given. A selection: hits, their analogues and other compounds. The true share with any hit is near 7.6%.
SMILES,HEK293 NFkB inh,Jurkat viability,D1 allo mod,M1 ag,DAT uptake mod,M1 antagonist,M1 agonist conf,M4 ag counter
CCc1ccc(N/C(SC)=C(/C#N)C(N)=O)cc1,16,.,0.42,0.033,-0.31,0.54,.,.
O=C(O)[C@@H](c1ccccc1)N1Cc2ccccc2C1=O,21,-2,-0.19,3*,-0.79,-0.25,?,-31
COc1ccc(C2CC(c3ccccc3C)n3nc(N)nc3N2)cc1 (stereo not drawn),12,1,-0.011,0.013,0.084,-0.048,.,.
Oc1ccc(-c2nc3ccccn3c2NCc2ccc3c(c2)OCO3)cc1,11,-3,0.21,4*,-0.46,-2.6,-4.7,-23
Cc1ccccc1NC(=O)Nc1ccccc1C(=O)NCc1ccccc1,.,.,.,.,-0.27,.,.,.
O=C(Cn1cc2c(n1)CCCC2)NCC1CCCO1 (stereo not drawn),6,0,0.74,1.4,0.0044,-0.52,.,.
CC(C)(C)c1cc(C(c2cccnc2)N2CCN(CCO)CC2)cc(C(C)(C)C)c1O (stereo not drawn),3,-2,-2.4,0.69,-0.74,-0.44,.,.
CCOC(=O)CCc1c(C)nc(SCCN2CCCC2)c(C#N)c1C,10,-4,0.11,-0.66,-0.038,-0.099,.,.
CC(=O)C1=C(C)N(CC2CC2)C(=O)N[C@H]1c1cccs1,.,.,.,.,0.039,.,.,.
NC(=O)c1c(NC(=O)CSc2nnc(Cc3ccccc3)n2Cc2ccco2)sc2c1CCC2,7,4,.,7.3*,0.0072,-1.8,-14,-22
COc1cc2[nH]c(=O)n(CCCCCC(=O)N3CCN(c4ccccc4)CC3)c(=O)c2cc1OC,17,.,.,2.8*,3.5*,-1.8,-6.8,-12
COCCCN1C(=O)C(O)=C(C(C)=O)C1c1ccccn1 (stereo not drawn),16,-8,-0.45,0.32,-0.25,0.36,.,.
O=C(c1cccs1)N1CCN(CCCc2ccccc2)CC1,.,.,.,.,0.74,.,.,.
COc1ccc(OC)c(S(=O)(=O)N2CCC(C(=O)Nc3cccc(C)c3C)CC2)c1,0,-2,-1.1,-0.52,0.042,-0.84,.,.
Cc1noc(C)c1S(=O)(=O)Nc1ccc(C(=O)NC2CCCCCC2)cc1,15,6,1.7,-0.09,.,-1.1,.,.
Cc1nc(-c2cccc(S(=O)(=O)N3CCCCCC3)c2)cs1,.,.,.,.,2.3,.,.,.
O=C(Nc1cccc2nsnc12)C1CC(=O)N(c2ccccc2)C1 (stereo not drawn),4,7,-0.13,-2.7*,-1.4,0.015,?,?
CC(=O)N1CCN(c2ccc(NC(=O)c3ccc(C(C)(C)C)cc3)cc2)CC1,0,.,-1.5,2.5*,2.1,-0.6,-2.8,-24
CCSc1oc(-c2ccccc2)nc1S(=O)(=O)c1ccccc1,10,3,1.9,0.053,0.21,0.1,.,.
CC(=O)Nc1ccc(S(=O)(=O)N(C)CCOCc2ccccc2)cc1,.,.,.,.,-0.34,.,.,.
O=C(CCCCCNc1nc(=S)[nH]c2ccccc12)N1CCN(c2ccccn2)CC1,13,.,-0.0021,15*,2.8*,-1.6,-9,-32
O=C(CS(=O)(=O)Cc1ccccc1)N1CCc2ccccc21,0,-6,1.3,23*,0.098,-0.13,-9.2,-29
CC1=C(C#N)C(=O)OC(C)(C)C1,.,.,.,15*,0.76,-1.2,39,33
COc1ccccc1C(=O)NC(=Nc1nc2ccccc2o1)NC(=O)c1ccccc1OC,.,.,.,6.4*,-0.79,-0.46,?,-50
COc1cc2c(cc1OC)CN(C(=O)C1(c3ccccc3)CC1)CC2,9,-4,0.97,0.024,0.76,0.89,.,.
SMILES,HEK293 NFkB inh,Jurkat viability,D1 allo mod,M1 ag,DAT uptake mod,M1 antagonist,M1 agonist conf,M4 ag counter
CN(C)c1nc(Oc2ccc(=O)[nH]n2)nc(N2CCOCC2)n1,.,.,.,.,0.49,.,.,.
CCC(C)NC(=O)CSC1=Nc2ccccc2C2=NC(CC(=O)NCc3ccc(F)cc3)C(=O)N12 (stereo not drawn),28,3,-0.37,-0.66,-0.14,-0.17,.,.
Cc1ccc(Cc2cnc(NC(=O)c3ccco3)s2)cc1,.,.,.,.,0.22,.,.,.
Cc1ccc(OCc2nnc(NC(=O)c3ccco3)s2)cc1,.,.,.,.,-1.9,.,.,.
CCc1nc2ccccc2n1CC(=O)N1CCN(S(=O)(=O)c2cccc(C(F)(F)F)c2)CC1,13,2,-0.37,4.6*,0.069,0.44,-2.9,-8
COc1ccc(C2CC(c3ccc(OC)cc3)n3nc(NC(=O)c4cccs4)nc3N2)cc1 (stereo not drawn),.,.,.,.,0.24,.,.,.
Cc1cc2c(N3CCCCC3C)ncnc2s1 (stereo not drawn),-1,16,-1.1,3.5*,-0.3,-0.93,-7.6,-34
COc1cccc(C(=O)OCCN2CCCCC2)c1,.,.,.,.,1.5,.,.,.
CCCNC(=O)CC(NS(=O)(=O)c1ccc(Cl)cc1)c1ccco1 (stereo not drawn),19,-3,-0.42,1.2,0.34,-0.6,.,.
CCN(CC)c1ccc2cc(C(=O)Nc3ccccn3)c(=O)oc2c1,.,.,.,353*,-0.65,-4.6*,964*,1294*
O=C(O)C1CCC(=O)N1C1CCCC1 (stereo not drawn),3,5,-0.54,5*,0.28,0.75,-29*,?
CCN(CC)S(=O)(=O)c1ccc(Oc2ccc(S(=O)(=O)N(CC)CC)cc2)cc1,.,.,.,.,-1.4,.,.,.
CCN(C(=O)c1ccc(C(C)(C)C)cc1)c1nnc(Cn2nnc3ccccc32)s1,40*,101*,-1.3,3.2*,-1,-0.64,?,-54
CC1CCCC(C)N1C(=O)Cn1cc(/C=C2/C(=O)Nc3ccccc32)c2ccccc21 (stereo not drawn),.,.,.,.,1.8,.,.,.
Cc1cc(Cl)ccc1NC(=O)Nc1c(C)n(-c2ccccc2)c(=O)n1C,.,.,.,.,0.39,.,.,.
CN1C(=O)CCC1(O)c1ccccc1 (stereo not drawn),17,5,-0.6,0.72,0.72,-0.38,.,.
CCOC(=O)C1CCN(c2nc3ccccc3nc2C(C#N)C(=O)OC(C)C)CC1 (stereo not drawn),.,.,-0.28,28*,1.1,-0.37,6.4,-33
COC(=O)C1=C(C)NC(=O)CC1c1cccc(Cl)c1Cl (stereo not drawn),8,2,0.26,3.8*,-0.31,0.0012,?,-47
CC1Cc2ccccc2N1C(=O)CCNS(=O)(=O)c1cccc2nsnc12 (stereo not drawn),7,9,-0.77,2.7*,-0.37,-0.04,?,?
c1nc(N2CCC3(CC2)OCCO3)c2c3c(sc2n1)CCCC3,8,12,1.2,0.52,0.74,-0.73,.,.
